An excerpt weighted towards active compounds, which were near 1.4% of everything screened.
Efflux pump mplx: inhibitors of Candida antifungal efflux pumps expressed in yeast. S. cerevisiae Candida pump triplex, Nile Red efflux. inhibition, % at 10 µM. 330,000 tested, 0.44% active. AID 485275;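 active = plate passing quality check with inhibition over a set limit, or well fluorescence over plate mean plus 4 SD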;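 also: Nile Red retained in pooled yeast measured as flow cytometry median fluorescence; 0% = buffer negative control and 100% = Enniatin B positive control; higher means more Nile Red kept so more efflux inhibition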
IDE cell inh: inhibitors of human insulin-degrading enzyme in cells; P14735; HEK cells, FAbetaB cleavage, fluorescence polarization; inhibition, % at 5.59 µM; 320,000 tested, 0.41% active;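 active = percent inhibition above the average of all tested compounds plus 3 SD, set per screening campaign, cut at about 16% in these data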;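 also: IDE supplied by intact live HEK cells; FP after avidin binding of uncleaved biotin substrate so inhibition keeps polarization high; 0% = DMSO wells and 100% = 60 µM reference IDE inhibitor Ii1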
Target sequence (P14735 whole entry, looked up): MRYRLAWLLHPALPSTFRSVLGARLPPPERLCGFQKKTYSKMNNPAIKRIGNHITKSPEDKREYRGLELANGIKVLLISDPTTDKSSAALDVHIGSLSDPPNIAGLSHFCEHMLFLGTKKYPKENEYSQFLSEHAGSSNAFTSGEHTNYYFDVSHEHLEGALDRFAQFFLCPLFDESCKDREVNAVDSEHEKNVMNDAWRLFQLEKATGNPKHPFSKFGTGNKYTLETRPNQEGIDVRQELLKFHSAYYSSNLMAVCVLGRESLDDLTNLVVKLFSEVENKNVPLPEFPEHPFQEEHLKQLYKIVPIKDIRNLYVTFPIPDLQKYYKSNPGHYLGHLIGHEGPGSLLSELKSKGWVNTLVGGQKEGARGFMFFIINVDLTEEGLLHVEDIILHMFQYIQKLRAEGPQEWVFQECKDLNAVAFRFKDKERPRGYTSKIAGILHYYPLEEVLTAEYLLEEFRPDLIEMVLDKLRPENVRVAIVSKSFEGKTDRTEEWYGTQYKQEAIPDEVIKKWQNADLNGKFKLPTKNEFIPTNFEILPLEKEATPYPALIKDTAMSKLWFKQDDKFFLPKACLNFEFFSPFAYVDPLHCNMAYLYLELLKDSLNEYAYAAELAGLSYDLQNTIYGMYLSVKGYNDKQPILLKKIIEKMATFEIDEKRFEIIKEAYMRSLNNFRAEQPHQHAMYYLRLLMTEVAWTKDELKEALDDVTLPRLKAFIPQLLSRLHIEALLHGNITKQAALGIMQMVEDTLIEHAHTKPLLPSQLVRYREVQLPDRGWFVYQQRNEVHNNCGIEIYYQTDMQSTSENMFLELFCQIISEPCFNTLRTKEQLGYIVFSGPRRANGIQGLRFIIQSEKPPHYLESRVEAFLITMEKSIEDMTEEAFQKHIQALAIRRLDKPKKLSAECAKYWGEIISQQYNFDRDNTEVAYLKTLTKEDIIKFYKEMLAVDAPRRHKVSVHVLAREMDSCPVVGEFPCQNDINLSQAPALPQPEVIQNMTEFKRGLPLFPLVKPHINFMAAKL
TbMetRS inhib: blocks T. brucei methionyl-tRNA synthetase activity; purified T. brucei MetRS, ATP depletion, Kinase-Glo luminescence; inhibition, % at 11.9 µM; 360,000 tested, 0.4% active; AID 624268;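 active = inhibition above a per-plate cutoff of the control wells' mean inhibition plus 3 SD, cut at about 5.5% in these data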;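 also: 0% = DMSO wells median and 100% = median of wells with control inhibitor compound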
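Dosing: 11.9 µM single point; system: parasite MetRS enzyme; technique: luminescence of leftover ATP; times: 15 min enzyme-compound preincubation, 2 h reaction, 10 min detection, 25 °C; replicates: each compound tested once; read-out basis: percent inhibition relative to median high and low control wells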
HDAC3 inhib: blocks human histone deacetylase 3; recombinant HDAC3, fluorogenic peptide/trypsin coupled, fluorescence; AID 2718; 320,000 tested, 0.15% active; inhibition, % at 8.3 µM; in the data active = inhibition above about 26%, passing the limit was not always enough; inconclusive = no clear call, values can overlap the other calls
Yeast superoxide: caloric restriction mimetics inhibiting age-related superoxide in yeast. S. cerevisiae aged cells, superoxide DHE fluorescence; active compounds read low. superoxide response (% of plate mean), % at 10 µM. 330,000 tested, 0.18% active. AID 2690;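 active = superoxide response under a set limit, about three screen SD below normal, cut at about 65% in these data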;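 also: yeast aged for seven days with compound at 30 °C before DHE staining; 100% = average MFI of all compound-treated wells on the plate with controls excluded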
IDE cell activ: IDE (human) activation, cell-based. HEK cells, FAbeta-B cleavage, fluorescence polarization; 0% vehicle, 100% cell-free pure enzyme wells. activation, % at 5.96 µM. 340,000 tested, 0.073% active. AID 493087;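 active = activation above the mean of all tested compounds plus 3 SD, set per screening campaign, cut at about 17% in these data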
IDE cell inh cf: confirmation of human insulin-degrading enzyme inhibitors in cells; 1,200 tested, 51% active; inhibition, % at 5.59 µM; HEK cells, FAbetaB cleavage, fluorescence polarization; shares compounds with IDE cell inh;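 active = mean inhibition across triplicate wells above the cutoff set by the earlier primary insulin-degrading enzyme screen, cut at about 16% in these data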;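 also: 0% = DMSO wells and 100% = 60 µM reference IDE inhibitor Ii1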
HEK293 tox: counter-screen for IDE inhibitors: cytotoxicity in HEK cells | shares compounds with IDE cell inh | HEK293 cytotoxicity, ATP luminescence | inhibition, % at 5.59 µM | 1,200 tested, 28% active; in the data active = inhibition above about 22%;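 also: 0% = vehicle wells and 100% = reference cytotoxic drug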
An asterisk follows results filed as active; u = inconclusive; x = no result shown.

SMILES	Efflux pump mplx	IDE cell inh	TbMetRS inhib	HDAC3 inhib	Yeast superoxide	IDE cell activ	IDE cell inh cf	HEK293 tox
O=C(O)c1ccc(-c2ccc(/C=N/Nc3ccc([N+](=O)[O-])cc3)o2)cc1	0	21*	0	-4	88	-33	41*	8
Cc1ccc(NC(=O)CSc2nnc(CN3CCOCC3)n2C)cc1C	0	19*	0	-14	103	-23	18*	3
O=C(NCc1cc(Cl)cc(Cl)c1)c1ccc2nc([C@@H]3O[C@H](CO)[C@H](O)[C@H](O)[C@H]3O)[nH]c2c1	x	x	4	x	x	x	x	x
Cc1nn(C)c(C(=O)N/N=C/c2cccnc2)c1Br	-5	-1	0	-2	86	-2	x	x
Cn1c(CNC(=O)CNC(=O)Cc2ccc(Cl)cc2)cc(=O)n(C)c1=O	0	0	-1	1	76	10	x	x
CC(C)OC(=O)c1cc(C(=O)c2cc(F)ccc2O)coc1=N	0	-6	-1	-2	118	0	x	x
CCCCN(Cc1ccco1)S(=O)(=O)c1csc(C(N)=O)c1	0	-1	1	0	113	3	x	x
CCOc1ncccc1C(=O)N1CCN(S(=O)(=O)c2ccccc2)CC1	0	3	-1	2	87	-1	x	x
Cc1ccc(-c2csc3nc[nH]c(=S)c23)cc1C	0	22*	-1	6	92	-9	3	13
COc1cc(/C=C2\SC(=S)N(C(Cc3ccccc3)C(=O)O)C2=O)ccc1O (stereo unspecified)	0	46*	0	x	93	-58	109*	6
O=C(Nn1c(O)c(C=C2N=c3ccccc3=N2)sc1=S)c1ccccc1Cl	1	17*	-11	3	108	-5	10	8
Cc1ccc(CNC(=O)Cn2cnc(C(=O)Nc3ccc(C)c(C)c3)n2)o1	0	x	0	x	103	3	x	x
Cc1oc(C)c2c(=O)ccc3c(c12)OC(N)=C(C#N)C3c1ccc(F)cc1 (stereo unspecified)	0	27*	0	10	108	-86	68*	10
CCOC(=O)/C(=C/C1=CC(=C/N(C)C)/C(=O)O1)C(C)=O	0	16*	-1	7	110	-13	23*	4
CNC[C@@H](Cc1ccccc1)NC[C@@H](CC1CCCCC1)NCCCc1ccccc1	x	0	0	-3	x	13	x	x
O=C(O)Cc1sc(NC2CCCCC2)nc1-c1ccc(Cl)cc1	1	20*	0	-1	111	8	-3	11
CCCCCCc1cc2cc(-c3nnc(-c4ccccc4O)o3)c(=O)oc2cc1O	0	38*	-1	-3	103	-70	118*	8
Cc1ccc(S(=O)(=O)NN=C2CCc3ccccc32)cc1	x	x	0	x	x	x	x	x
CCOCCn1c(CN2CCc3ccccc3C2)nc2c1c(=O)n(C)c(=O)n2C	0	1	-1	-2	85	1	x	x
Cc1ccc2nc3c(cc(S(=O)(=O)c4ccccc4)c(=N)n3Cc3ccco3)c(=O)n2c1	0	2	-1	4	97	1	x	x
COc1ccc(S(=O)(=O)N(C)CC(=O)NCCCN2CCOCC2)cc1C	x	x	0	x	x	7	x	x
O=[N+]([O-])c1ccc(N=Cc2sc3ccccc3c2O)cc1	0	17*	-1	-1	119	1	14	11
COc1cc(-c2cc(C(=O)Nc3cccc(C(C)=O)c3)c3ccccc3n2)cc(OC)c1OC	2	1	0	-1	102	3	x	x
CN(C)c1ccc(/C=C2\C(=N)N3N=C(CC(=O)N4CCCCC4)SC3=NC2=O)cc1	0	21*	0	7	118	-58	49*	9
CCN1C/C(=C/c2ccc(N3CCOCC3)cc2)C(=O)/C(=C/c2ccc(N3CCOCC3)cc2)C1	0	18*	0	u	111	-24	29*	94*
SMILES	Efflux pump mplx	IDE cell inh	TbMetRS inhib	HDAC3 inhib	Yeast superoxide	IDE cell activ	IDE cell inh cf	HEK293 tox
O=C(Nc1ccc2nc(-c3cccs3)[nH]c2c1)c1cccs1	0	21*	0	-4	91	-4	10	22*
COc1cc(/C=C(\C#N)c2[nH]nc(N)c2C#N)cc(OC)c1O	0	84*	0	-5	104	-73	166*	9
COc1ccccc1CC(=O)O/N=C(\N)c1ccccn1	0	-4	0	6	91	-3	x	x
N#C/C(=C\c1c(N2CCCCC2)nc2ccccn2c1=O)S(=O)(=O)c1ccccc1	0	1	0	7	94	4	x	x
CC(=O)NN1C(=O)/C(=C\c2ccc(C)cc2)SC1=S	0	-1	1	-5	111	-4	x	x
O=C(CCCn1c(=S)[nH]c2cc3c(cc2c1=O)OCO3)N1CCN(c2ccccc2)CC1	0	-3	0	-1	113	1	x	x
CSc1ncccc1C(=O)OCC(=O)NC1CCCc2ccccc21 (stereo unspecified)	0	19*	0	-3	94	-16	0	15
COc1cc(/C=C2\SC(=S)N(Nc3ccccc3)C2=O)ccc1O	0	128*	0	11	106	-114	142*	9
Cc1ccc(S(=O)(=O)N[C@@H](C)C(=O)N2CCC(C(=O)N[C@@H](Cc3ccccc3)C(=O)O)CC2)cc1	0	-1	-1	-5	113	6	x	x
Cc1cc2nc(N3CCN(C(=O)c4ccco4)CC3)sc2cc1C	0	22*	0	5	96	-12	5	26*
COC(=O)c1sc(N)c(C(=O)OC)c1CSc1nnc(-c2ccccc2Cl)n1C	0	16*	-1	2	94	-4	5	10
CCOC(=O)C1CCCN(C2=NC(=O)/C(=C/c3ccc(N(C)C)cc3)S2)C1 (stereo unspecified)	1	52*	-1	0	92	-34	43*	7
COCCn1nnnc1CN1CCN(c2cccc(C(F)(F)F)c2)CC1	0	-2	-1	0	94	1	x	x
COc1ccccc1C(=O)Nc1nnc(SCC(=O)Nc2ccc3c(c2)oc2ccccc23)s1	0	2	0	-3	92	0	x	x
COc1ccc(-c2ccc(N3C(c4cc(OC)cc(OC)c4)=Cc4ccc(OC)cc4C3CC(C)=O)cc2)cc1 (stereo unspecified)	x	x	0	x	x	x	x	x
Cc1cccc(Cl)c1NC(=O)N1CCN(c2ccnc3cc(Cl)ccc23)CC1	0	24*	0	7	82	-24	11	21
COCC(=O)NCCc1nc2ccccc2[nH]1	0	-1	-1	x	87	1	x	x
Cn1cccc1/C=C1\CCC/C(=C\c2cccn2C)C1=O	0	71*	-1	12	89	-74	118*	23*
COc1cc(/C=C2\SC(=N)N(c3ccc(F)cc3)C2=O)ccc1O	0	26*	0	-1	115	-14	19*	20

Screening results (PubChem)
